Measured values from PubChem BioAssay.
Unmarked numbers belong to inactive results.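 How the source made its calls: active means viability at or below 30% in both replicate assays; inconclusive means viability at or below 30% in just one of the two assays; inactive means the rest.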

Assay: HUVEC growth inhibition – cell-based, human, primary screen (AID 575);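 further: 100% = median of untreated cell wells with 0.1% DMSO on each plate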
Conditions: HUVEC proliferation, CellTiter-Glo luminescence, 72 h; at 10 µM; hits give low values
Summary of the method: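 Test system – primary HUVEC, no more than 12 passages · Dosing – one dose, 10 µM final, 0.1% DMSO · Times – 72 h treatment at 37 °C · Measured by – ATP-based CellTiter-Glo luminescent read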

SMILES	viability [%]
CC1(C)NC(=O)N(CN2C(=O)NC(C)(C)C2=O)C1=O	99.6
Cc1ccccc1NC(=O)C1CCC(C)(C(=O)O)C1(C)C (configuration not stated)	92.7
CC(C)[C@H](NC(=O)OC(C)(C)C)c1nnc(S(=O)(=O)Cc2c(F)cccc2Cl)o1	69.5
CSC1CCCCC1(O)CSc1nc2c(cc1C#N)CCCC2 (configuration not stated)	75.4
Cc1cccc(NC(=O)CCn2ccnc2C)c1	98.8
CCCSc1nnc(-c2ccccc2NC(=O)CC)c(=O)[nH]1	99.4
Cc1ccc(S(=O)(=O)N2CCCC2C(=O)OCc2ccco2)cc1 (configuration not stated)	96
Cc1ccc(C2C(C#N)=C(N)Oc3cc4c(cc32)OCO4)cc1 (configuration not stated)	48.4
CCNc1oc(COc2ccccc2F)nc1C#N	89.8
CC(C)Cc1nnc(NC(=O)CCC(=O)N2CCOCC2)s1	91.5
Cc1cccc(OCC(=O)Nc2ccccc2N2CCN(C(=O)C(C)C)CC2)c1C	88.3
CC1(C)NC(=O)N(CCOc2cccc(Cl)c2Cl)C1=O	98.7
Cn1c(=O)[nH]c(=O)c2c1nc(NC1CCCCC1)n2CC(=O)NC1CCCCC1	99.5
COc1ccc(Nc2ncc3c(n2)CC(c2ccc(OC)cc2)CC3=O)cc1 (configuration not stated)	84.4
COc1ccc(OC)c(Nc2ncnc3c2cnn3-c2ccccc2)c1	99.3
O=C(c1ccc(-c2ccccc2)cc1)N1CCC(C(=O)N2CCCC2)CC1	97.3
Cc1cccc(NCc2ccccc2O)c1	76.1
